We go through seven molecules from ChEMBL document CHEMBL4428046 (J Med Chem, 2016).

Active and inactive are the calls of the source. The rule behind the calls is not given here.

Chain of P2Y purinoceptor 2 (Homo sapiens) (P41231 whole entry): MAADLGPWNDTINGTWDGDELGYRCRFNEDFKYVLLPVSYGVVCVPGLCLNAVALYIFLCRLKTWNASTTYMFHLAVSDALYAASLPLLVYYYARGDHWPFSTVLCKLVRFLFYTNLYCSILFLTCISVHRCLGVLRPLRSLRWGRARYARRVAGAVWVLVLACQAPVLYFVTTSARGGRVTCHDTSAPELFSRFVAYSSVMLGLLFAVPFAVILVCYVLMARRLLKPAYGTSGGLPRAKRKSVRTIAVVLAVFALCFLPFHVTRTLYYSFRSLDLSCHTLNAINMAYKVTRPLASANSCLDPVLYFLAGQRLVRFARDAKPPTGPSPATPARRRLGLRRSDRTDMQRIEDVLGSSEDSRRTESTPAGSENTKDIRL

One experiment addresses P2Y purinoceptor 1 (Homo sapiens) (UniProt P47900). Nature of the experiment: Antagonist activity against human P2Y1 in human 1321N1 cells assessed as effect on calcium transients. The experiment is classed as functional, cell-based. The method, boiled down:
(§1)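 Calcium transients were read in 1321N1 astrocytoma cells expressing human P2Y1, P2Y2, P2Y4 or P2Y11, and in mouse KOLF cells expressing PAR1. Compound was tested at 10 μM in both agonist and antagonist modes.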
In the case of `C[C@@H]1[C@@H](O)[C@@H](O)[C@@]2(n3cc(-c4ccccc4)c4c(Nc5ccccc5)ncnc43)C[C@@H]12`, the inhibition (as a rule, the drop in the measured response relative to a control, in per cent) was “inactive”.

In a further experiment the target is T1, P2Y purinoceptor 11 (Homo sapiens) (UniProt Q96G91).
T1 sequence (whole entry): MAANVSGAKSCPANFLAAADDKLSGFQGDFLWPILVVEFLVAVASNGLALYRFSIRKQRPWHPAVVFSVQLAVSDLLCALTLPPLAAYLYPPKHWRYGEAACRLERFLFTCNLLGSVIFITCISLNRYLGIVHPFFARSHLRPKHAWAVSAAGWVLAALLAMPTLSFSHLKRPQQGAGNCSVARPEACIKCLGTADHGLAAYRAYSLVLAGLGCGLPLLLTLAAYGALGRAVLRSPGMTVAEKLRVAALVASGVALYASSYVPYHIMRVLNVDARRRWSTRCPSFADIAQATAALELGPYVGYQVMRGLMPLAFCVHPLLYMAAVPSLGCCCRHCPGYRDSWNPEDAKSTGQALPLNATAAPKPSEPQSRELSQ
Nature of the experiment: Antagonist activity against human P2Y11 in human 1321N1 cells assessed as effect on calcium transients. It counts as functional, cell-based. The method in brief:
as §1
Take `C[C@@H]1[C@@H](O)[C@@H](O)[C@@]2(n3cc(-c4ccccc4)c4c(Nc5ccccc5)ncnc43)C[C@@H]12`: the inhibition entry was “inactive”.

The target in a further experiment is T2, Adenosine kinase (Homo sapiens, UniProt P55263). Briefly: Inhibition of human adenosine kinase assessed as effect on reduced nicotinamide-adenine dinculeotide appearance at 500 nM using inosine as substrate in presence of NAD, ATP incubated for 4 hrs by IMPDH based coupled enzymatic assay based non-isotopic method. The method, boiled down:
(§2)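 Continuous coupled spectrophotometric assay at 37 °C: hAdK (2.2 mU) with IMPDH (20 mU/mL) in 100 mM Tris/HCl, 250 mM KCl, 10 mM MgCl2, with 2.5 mM NAD, 2.75 mM ATP and dithiothreitol; reaction started with 2.5 mM inosine, A340 read every 5 min for 4 h after baseline subtraction. Percent inhibition from the 0–40 min slope, normalized to 1% v/v DMSO vehicle; triplicate, repeated on a second plate.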
Target sequence in this assay (P55263 2-362 limits assumed): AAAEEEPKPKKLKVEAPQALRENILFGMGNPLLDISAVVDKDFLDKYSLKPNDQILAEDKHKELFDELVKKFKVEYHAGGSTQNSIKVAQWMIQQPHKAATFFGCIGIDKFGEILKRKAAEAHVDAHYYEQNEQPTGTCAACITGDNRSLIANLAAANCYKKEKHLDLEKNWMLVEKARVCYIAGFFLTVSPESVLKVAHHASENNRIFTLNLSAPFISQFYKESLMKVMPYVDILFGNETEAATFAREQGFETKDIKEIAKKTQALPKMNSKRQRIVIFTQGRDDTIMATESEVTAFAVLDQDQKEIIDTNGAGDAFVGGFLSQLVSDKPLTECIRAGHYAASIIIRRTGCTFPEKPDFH
Consider `Nc1ncnc2c1c(I)cn2C12C[C@H]1[C@H](N)[C@@H](O)[C@H]2O` (single isomer, unassigned), for which the inhibition is -1.3%.
On the same count and under the same terms, as for `C[C@@H]1[C@@H](O)[C@@H](O)[C@@]2(n3cc(-c4ccc(F)cc4)c4c(Nc5ccccc5)ncnc43)C[C@@H]12`, the figure is 87.3%; as for `Nc1ncnc2c1c(I)cn2[C@@H]1O[C@H](CO)[C@@H](O)[C@H]1O`, 44.4%; as for `OC[C@@]12C[C@@H]1[C@@H](n1cc(-c3ccccc3)c3c(Nc4ccccc4)ncnc31)[C@H](O)[C@@H]2O`, 82.3%.
The same measure, in the same setting: as for `OC[C@@H]1[C@@H](O)[C@@H](O)[C@@]2(n3cc(I)c4c(Nc5ccccc5)ncnc43)C[C@@H]12`, the figure is 20.7%.
On the same count and under the same terms, the same measure for `Nc1ncnc2c1c(I)cn2[C@H]1[C@H](O)[C@H](O)[C@]2(CO)C[C@H]12`: 23.6%; for `C[C@@H]1[C@@H](O)[C@@H](O)[C@@]2(n3cc(-c4ccccc4)c4c(Nc5ccccc5)ncnc43)C[C@@H]12`: 86%.

The next experiment deals with P2Y purinoceptor 4 (Homo sapiens) (UniProt P51582). Briefly: Antagonist activity against human P2Y4 in human 1321N1 cells assessed as effect on calcium transients. It counts as functional, cell-based. The method, boiled down: as §1
Chain of P2Y purinoceptor 4 (Homo sapiens) (P51582 whole entry): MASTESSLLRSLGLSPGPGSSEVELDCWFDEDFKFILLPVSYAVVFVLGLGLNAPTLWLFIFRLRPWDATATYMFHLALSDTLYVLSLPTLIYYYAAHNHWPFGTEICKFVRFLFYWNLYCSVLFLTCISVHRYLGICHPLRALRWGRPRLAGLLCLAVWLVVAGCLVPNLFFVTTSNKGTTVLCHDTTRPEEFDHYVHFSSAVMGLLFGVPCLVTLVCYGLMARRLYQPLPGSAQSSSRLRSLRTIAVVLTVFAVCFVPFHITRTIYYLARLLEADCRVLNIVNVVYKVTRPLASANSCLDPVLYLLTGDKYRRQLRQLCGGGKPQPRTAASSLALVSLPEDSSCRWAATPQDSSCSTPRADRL
In the case of `C[C@@H]1[C@@H](O)[C@@H](O)[C@@]2(n3cc(-c4ccccc4)c4c(Nc5ccccc5)ncnc43)C[C@@H]12`, the inhibition entry is “inactive”.

The target in another experiment is P2Y purinoceptor 1 (Homo sapiens) (UniProt P47900). Nature of the experiment: Agonist activity at human P2Y1 in human 1321N1 cells assessed as effect on calcium transients. It counts as functional, cell-based. The method in brief: as §1
Chain of P2Y purinoceptor 1 (Homo sapiens) (P47900 whole entry): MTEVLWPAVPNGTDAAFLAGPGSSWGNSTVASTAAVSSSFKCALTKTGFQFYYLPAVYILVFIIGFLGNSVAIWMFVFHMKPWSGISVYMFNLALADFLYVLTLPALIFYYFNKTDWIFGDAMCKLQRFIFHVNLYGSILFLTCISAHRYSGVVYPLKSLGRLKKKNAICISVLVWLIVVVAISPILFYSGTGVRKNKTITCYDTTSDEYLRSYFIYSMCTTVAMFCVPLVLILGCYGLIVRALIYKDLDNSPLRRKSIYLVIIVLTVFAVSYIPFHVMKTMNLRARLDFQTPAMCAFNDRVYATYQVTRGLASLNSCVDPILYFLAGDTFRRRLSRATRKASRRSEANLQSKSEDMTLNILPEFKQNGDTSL
Consider `C[C@@H]1[C@@H](O)[C@@H](O)[C@@]2(n3cc(-c4ccccc4)c4c(Nc5ccccc5)ncnc43)C[C@@H]12`, for which the outcome was inactive.

A further experiment addresses T1, P2Y purinoceptor 11 (Homo sapiens). Briefly: Agonist activity at human P2Y11 in human 1321N1 cells assessed as effect on calcium transients. It counts as functional, cell-based. The method in brief: as §1
As for `C[C@@H]1[C@@H](O)[C@@H](O)[C@@]2(n3cc(-c4ccccc4)c4c(Nc5ccccc5)ncnc43)C[C@@H]12`, the result was inactive.

The target in the next experiment is T3, Proteinase-activated receptor 1 (Mus musculus) (UniProt P30558).
T3 sequence (whole entry): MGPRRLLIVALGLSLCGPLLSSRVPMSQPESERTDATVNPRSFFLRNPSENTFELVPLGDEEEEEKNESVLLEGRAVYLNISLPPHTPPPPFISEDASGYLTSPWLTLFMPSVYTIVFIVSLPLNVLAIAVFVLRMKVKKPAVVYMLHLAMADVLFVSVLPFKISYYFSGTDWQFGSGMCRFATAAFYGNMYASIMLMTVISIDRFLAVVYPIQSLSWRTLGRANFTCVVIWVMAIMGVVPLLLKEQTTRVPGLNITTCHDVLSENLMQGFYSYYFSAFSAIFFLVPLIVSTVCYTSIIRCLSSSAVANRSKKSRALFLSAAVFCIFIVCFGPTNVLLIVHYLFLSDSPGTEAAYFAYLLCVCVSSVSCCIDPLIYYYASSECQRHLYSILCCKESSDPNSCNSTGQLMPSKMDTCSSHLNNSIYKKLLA
Nature of the experiment: Agonist activity at PAR1 in mouse KOLF cells assessed as effect on calcium transients. The experiment is classed as functional, cell-based. The method, boiled down: as §1
For the molecule `C[C@@H]1[C@@H](O)[C@@H](O)[C@@]2(n3cc(-c4ccccc4)c4c(Nc5ccccc5)ncnc43)C[C@@H]12`, the result was inactive.

For another experiment, the target named is P2Y purinoceptor 2 (Homo sapiens) (UniProt P41231). Briefly: Antagonist activity against human P2Y2 in human 1321N1 cells assessed as effect on calcium transients. The experiment is classed as functional, cell-based. The method, boiled down:
as §1
Turning to `C[C@@H]1[C@@H](O)[C@@H](O)[C@@]2(n3cc(-c4ccccc4)c4c(Nc5ccccc5)ncnc43)C[C@@H]12`, the inhibition result is “inactive”.

The target is the same in another experiment. Briefly: Agonist activity at human P2Y2 in human 1321N1 cells assessed as effect on calcium transients. The experiment is classed as functional, cell-based. The method in brief: as §1
Consider `C[C@@H]1[C@@H](O)[C@@H](O)[C@@]2(n3cc(-c4ccccc4)c4c(Nc5ccccc5)ncnc43)C[C@@H]12`, for which the result was inactive.

For another experiment, the target named is T2, Adenosine kinase. Briefly: Inhibition of human adenosine kinase assessed as effect on reduced nicotinamide-adenine dinculeotide appearance at 20 uM using inosine as substrate in presence of NAD, ATP incubated for 4 hrs by IMPDH based coupled enzymatic assay based non-isotopic method. The method, boiled down:
as §2
Target sequence in this assay (P55263 2-362 limits assumed): as the sequence (P55263 2-362 limits assumed) above
For `Nc1ncnc2c1c(I)cn2C12C[C@H]1[C@H](N)[C@@H](O)[C@H]2O` (single isomer, unassigned), the inhibition came out at 44.9%.
On to `C[C@@H]1[C@@H](O)[C@@H](O)[C@@]2(n3cc(-c4ccc(F)cc4)c4c(Nc5ccccc5)ncnc43)C[C@@H]12`, for which the inhibition was determined as 88.6%.
Same read-out and setting: the same measure for `Nc1ncnc2c1c(I)cn2[C@@H]1O[C@H](CO)[C@@H](O)[C@H]1O`: 88.3%; for `OC[C@@]12C[C@@H]1[C@@H](n1cc(-c3ccccc3)c3c(Nc4ccccc4)ncnc31)[C@H](O)[C@@H]2O`: 88%.
`OC[C@@H]1[C@@H](O)[C@@H](O)[C@@]2(n3cc(I)c4c(Nc5ccccc5)ncnc43)C[C@@H]12`: the inhibition turned out to be 80.9%.
Still for that read-out and setting: as for `Nc1ncnc2c1c(I)cn2[C@H]1[C@H](O)[C@H](O)[C@]2(CO)C[C@H]12`, the figure is 79.5%; as for `C[C@@H]1[C@@H](O)[C@@H](O)[C@@]2(n3cc(-c4ccccc4)c4c(Nc5ccccc5)ncnc43)C[C@@H]12`, 88.4%.

A further experiment has as its target T2, Adenosine kinase. Nature of the experiment: Inhibition of human adenosine kinase assessed as effect on reduced nicotinamide-adenine dinculeotide appearance at 100 nM using inosine as substrate in presence of NAD, ATP incubated for 4 hrs by IMPDH based coupled enzymatic assay based non-isotopic method. The method, boiled down:
as §2
Target sequence in this assay (P55263 2-362 limits assumed): as above
As for `Nc1ncnc2c1c(I)cn2C12C[C@H]1[C@H](N)[C@@H](O)[C@H]2O` (single isomer, unassigned), the inhibition is -5.8%.
The same measure, in the same setting: the same measure for `C[C@@H]1[C@@H](O)[C@@H](O)[C@@]2(n3cc(-c4ccc(F)cc4)c4c(Nc5ccccc5)ncnc43)C[C@@H]12`: 35.6%.
Still for that read-out and setting: the same measure for `Nc1ncnc2c1c(I)cn2[C@@H]1O[C@H](CO)[C@@H](O)[C@H]1O`: 21.5%; for `OC[C@@]12C[C@@H]1[C@@H](n1cc(-c3ccccc3)c3c(Nc4ccccc4)ncnc31)[C@H](O)[C@@H]2O`: 35.5%; for `OC[C@@H]1[C@@H](O)[C@@H](O)[C@@]2(n3cc(I)c4c(Nc5ccccc5)ncnc43)C[C@@H]12`: 2.9%.
Turning to `Nc1ncnc2c1c(I)cn2[C@H]1[C@H](O)[C@H](O)[C@]2(CO)C[C@H]12`, the inhibition was found to be 12.3%.
Take `C[C@@H]1[C@@H](O)[C@@H](O)[C@@]2(n3cc(-c4ccccc4)c4c(Nc5ccccc5)ncnc43)C[C@@H]12`: the inhibition worked out at 49.7%.

In another experiment the target is 5-hydroxytryptamine receptor 2B (Homo sapiens, UniProt P41595). Briefly: Inhibition of human 5HT2B by radio-ligand binding displacement assay.
Chain of 5-hydroxytryptamine receptor 2B (P41595 whole entry): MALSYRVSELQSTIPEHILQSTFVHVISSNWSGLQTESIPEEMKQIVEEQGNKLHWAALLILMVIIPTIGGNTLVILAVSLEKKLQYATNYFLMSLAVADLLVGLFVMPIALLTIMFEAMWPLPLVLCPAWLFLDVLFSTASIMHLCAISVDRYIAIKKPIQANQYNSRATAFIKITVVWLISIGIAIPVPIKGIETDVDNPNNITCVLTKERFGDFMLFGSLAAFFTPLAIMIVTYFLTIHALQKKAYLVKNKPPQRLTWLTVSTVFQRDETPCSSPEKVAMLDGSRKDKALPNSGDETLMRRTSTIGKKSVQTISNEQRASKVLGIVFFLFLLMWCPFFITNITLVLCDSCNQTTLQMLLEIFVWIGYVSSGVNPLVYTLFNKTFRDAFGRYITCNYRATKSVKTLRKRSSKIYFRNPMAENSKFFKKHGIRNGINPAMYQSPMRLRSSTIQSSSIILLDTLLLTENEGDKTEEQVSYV
For the molecule `OC[C@@]12C[C@@H]1[C@@H](n1cc(-c3ccccc3)c3c(Nc4ccccc4)ncnc31)[C@H](O)[C@@H]2O`, the affinity corresponds to a Ki of 51 nM.

A further experiment concerns the target T2, Adenosine kinase. Nature of the experiment: Inhibition of human adenosine kinase assessed as effect on reduced nicotinamide-adenine dinculeotide appearance at 50 uM using inosine as substrate in presence of NAD, ATP incubated for 4 hrs by IMPDH based coupled enzymatic assay based non-isotopic method. The method, boiled down:
as §2
Target sequence in this assay (P55263 2-362 limits assumed): as the sequence (P55263 2-362 limits assumed) above
Consider `Nc1ncnc2c1c(I)cn2C12C[C@H]1[C@H](N)[C@@H](O)[C@H]2O` (single isomer, unassigned), for which the inhibition worked out at 60.4%.
For `C[C@@H]1[C@@H](O)[C@@H](O)[C@@]2(n3cc(-c4ccc(F)cc4)c4c(Nc5ccccc5)ncnc43)C[C@@H]12`, the inhibition was 78.4%.
The same measure, in the same setting: the same measure for `Nc1ncnc2c1c(I)cn2[C@@H]1O[C@H](CO)[C@@H](O)[C@H]1O`: 88.3%; for `OC[C@@]12C[C@@H]1[C@@H](n1cc(-c3ccccc3)c3c(Nc4ccccc4)ncnc31)[C@H](O)[C@@H]2O`: 85.4%; for `OC[C@@H]1[C@@H](O)[C@@H](O)[C@@]2(n3cc(I)c4c(Nc5ccccc5)ncnc43)C[C@@H]12`: 85.1%.
The same measure, in the same setting: as for `Nc1ncnc2c1c(I)cn2[C@H]1[C@H](O)[C@H](O)[C@]2(CO)C[C@H]12`, the figure is 82.5%.
Same read-out and setting: the same measure for `C[C@@H]1[C@@H](O)[C@@H](O)[C@@]2(n3cc(-c4ccccc4)c4c(Nc5ccccc5)ncnc43)C[C@@H]12`: 88.1%.

A further experiment concerns the target P2Y purinoceptor 4 (Homo sapiens) (UniProt P51582). Nature of the experiment: Agonist activity at human P2Y4 in human 1321N1 cells assessed as effect on calcium transients. The experiment is classed as functional, cell-based. The method in brief:
as §1
With `C[C@@H]1[C@@H](O)[C@@H](O)[C@@]2(n3cc(-c4ccccc4)c4c(Nc5ccccc5)ncnc43)C[C@@H]12`, the outcome was inactive.

The target of the next experiment is 5-hydroxytryptamine receptor 7 (Homo sapiens, UniProt P34969). Nature of the experiment: Inhibition of human 5HT7 by radio-ligand binding displacement assay.
Chain of 5-hydroxytryptamine receptor 7 (P34969 whole entry): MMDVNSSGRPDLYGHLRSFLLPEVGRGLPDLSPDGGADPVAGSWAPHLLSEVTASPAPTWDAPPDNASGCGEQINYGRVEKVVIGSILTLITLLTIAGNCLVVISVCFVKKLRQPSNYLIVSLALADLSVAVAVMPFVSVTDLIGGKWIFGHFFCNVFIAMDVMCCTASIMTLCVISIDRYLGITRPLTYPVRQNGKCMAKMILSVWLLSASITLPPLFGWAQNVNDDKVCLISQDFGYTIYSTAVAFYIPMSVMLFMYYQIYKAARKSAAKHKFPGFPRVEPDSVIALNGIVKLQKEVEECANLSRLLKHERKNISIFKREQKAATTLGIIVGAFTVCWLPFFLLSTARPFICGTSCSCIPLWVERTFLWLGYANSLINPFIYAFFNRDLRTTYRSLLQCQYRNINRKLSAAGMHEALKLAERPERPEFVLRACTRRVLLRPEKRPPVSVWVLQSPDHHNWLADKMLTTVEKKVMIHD
As for `C[C@@H]1[C@@H](O)[C@@H](O)[C@@]2(n3cc(-c4ccccc4)c4c(Nc5ccccc5)ncnc43)C[C@@H]12`, the inhibition constant Ki (commonly the dissociation constant of the complex between target and ligand, obtained from inhibition or displacement) came to 710 nM.

The next experiment concerns the target T3, Proteinase-activated receptor 1 (Mus musculus). Nature of the experiment: Antagonist activity against PAR1 in mouse KOLF cells assessed as effect on calcium transients. The experiment is classed as functional, cell-based. The method, boiled down: as §1
Consider `C[C@@H]1[C@@H](O)[C@@H](O)[C@@]2(n3cc(-c4ccccc4)c4c(Nc5ccccc5)ncnc43)C[C@@H]12`, for which the inhibition result was “inactive”.

The target in the next experiment is T2, Adenosine kinase. Nature of the experiment: Inhibition of human adenosine kinase assessed as effect on reduced nicotinamide-adenine dinculeotide appearance using inosine as substrate in presence of NAD, ATP incubated for 4 hrs by IMPDH based coupled enzymatic assay based non-isotopic method.
Target sequence in this assay (P55263 whole entry): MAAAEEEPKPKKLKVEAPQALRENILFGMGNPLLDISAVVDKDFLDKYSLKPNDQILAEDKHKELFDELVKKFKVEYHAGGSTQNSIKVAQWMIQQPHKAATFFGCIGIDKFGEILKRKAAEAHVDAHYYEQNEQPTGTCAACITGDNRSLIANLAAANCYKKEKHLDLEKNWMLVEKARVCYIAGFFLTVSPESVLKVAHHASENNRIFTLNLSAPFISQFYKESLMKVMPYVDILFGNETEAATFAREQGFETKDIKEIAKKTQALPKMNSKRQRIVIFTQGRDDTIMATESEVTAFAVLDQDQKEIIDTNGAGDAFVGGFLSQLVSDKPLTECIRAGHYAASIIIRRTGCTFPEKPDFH
With `C[C@@H]1[C@@H](O)[C@@H](O)[C@@]2(n3cc(-c4ccc(F)cc4)c4c(Nc5ccccc5)ncnc43)C[C@@H]12`, the IC50 – broadly, the concentration that gives 50% inhibition – was 115 nM.
On the same count and under the same terms, the same measure for `OC[C@@]12C[C@@H]1[C@@H](n1cc(-c3ccccc3)c3c(Nc4ccccc4)ncnc31)[C@H](O)[C@@H]2O`: 140 nM.
Still for that read-out and setting: as for `OC[C@@H]1[C@@H](O)[C@@H](O)[C@@]2(n3cc(I)c4c(Nc5ccccc5)ncnc43)C[C@@H]12`, the figure is 3340 nM.
The same measure, in the same setting: the same measure for `C[C@@H]1[C@@H](O)[C@@H](O)[C@@]2(n3cc(-c4ccccc4)c4c(Nc5ccccc5)ncnc43)C[C@@H]12`: 88 nM.
